{
  "source": "ChEMBL document CHEMBL1150337",
  "about": "“Lavendamycin antitumor agents: structure-based design, synthesis, and NAD(P)H:quinone oxidoreductase 1 (NQO1) model validation with molecular docking and biological studies” (J Med Chem, 2008)",
  "key": {"[1]": {"tested_on": "BE-NQ", "test": "Selectivity ratio of IC50 for NQO1 deficient human BE cells to IC50 for human BE-NQ cells expressing NQO1", "format": "functional", "procedure,_shortened": "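Ratio of MTT-derived IC50 in NQO1-deficient BE cells to IC50 in NQO1-transfected BE-NQ cells. IC50 was read from semilog plots of percent of control vs concentration.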"}, "[2]": {"tested_on": "BE", "test": "Cytotoxicity against NQO1 deficient human BE cells after 4 to 5 days by MTT assay", "format": "functional, cell-based", "procedure,_shortened": "(§1)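 Cells in MEM with Earle's salts, 10% FBS, 37 °C, 5% CO2. Seeded at 10000 cells/mL, attached overnight (16 h). Analogue in medium for 2 h, then fresh medium for 4–5 days. MTT (50 µg) added for 4 h, formazan dissolved in DMSO, absorbance read at 560 nm. IC50 (50% of control survival) taken from semilog plots of percent control vs concentration.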"}, "[3]": {"biological_target": "NAD(P)H dehydrogenase [quinone] 1 (Homo sapiens) (UniProt P15559)", "sequence (P15559 whole entry)": "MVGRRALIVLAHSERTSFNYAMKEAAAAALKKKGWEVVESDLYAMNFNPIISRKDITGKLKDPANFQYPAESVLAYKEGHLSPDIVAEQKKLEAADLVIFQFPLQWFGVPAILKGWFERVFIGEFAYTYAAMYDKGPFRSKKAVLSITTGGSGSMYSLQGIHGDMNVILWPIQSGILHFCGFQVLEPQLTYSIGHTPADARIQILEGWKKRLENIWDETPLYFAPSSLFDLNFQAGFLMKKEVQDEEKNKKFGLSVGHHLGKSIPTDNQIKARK", "test": "Activity of human recombinant NQO1 assessed as reduction of cytochrome c per mg of protein by spectrophotometric assay", "procedure,_shortened": "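Cytochrome c reduction followed at 550 nm as initial rates. Mix: cytochrome c 70 µm, NADH 1 mM, recombinant human NQO1 (0.1–3 µg) and lavendamycin analogue 25 µm in 1 mL Tris-HCl 25 mM pH 7.4 with 0.7 mg/mL BSA and 0.1% Tween-20. At least triplicate.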"}, "[4]": {"tested_on": "BE-NQ", "test": "Cytotoxicity against human BE-NQ cells expressing human NQO1 after 4 to 5 days by MTT assay", "format": "functional, cell-based", "procedure,_shortened": "as §1"}},
  "note": "pIC50: −log10 of the molar value.",
  "data": [
    {"smiles": "CCCCCCCCOC(=O)c1cc2c([nH]c3ccccc32)c(-c2ccc3c(n2)C(=O)C(N)=CC3=O)n1", "values": [
      {"measurement": "Ratio IC50", "setting": "[1]", "result": 10}
    ]},
    {"smiles": "COC(=O)c1cc2c([nH]c3ccccc32)c(-c2ccc3c(n2)C(=O)C(NC(=O)c2ccco2)=CC3=O)n1", "values": [
      {"measurement": "Ratio IC50", "setting": "[1]", "result": 1},
      {"measurement": "pIC50", "setting": "[2]", "result": 4.31},
      {"measurement": "Activity", "setting": "[3]", "result": 7, "unit": "µmol/min/mg"},
      {"measurement": "pIC50", "setting": "[4]", "result": 4.33}
    ]},
    {"smiles": "CCC(C)NC(=O)c1cc2c([nH]c3ccccc32)c(-c2ccc3c(n2)C(=O)C(NC(C)=O)=CC3=O)n1", "note": "(configuration not stated)", "values": [
      {"measurement": "pIC50", "setting": "[2]", "result": "< 4.30"},
      {"measurement": "Activity", "setting": "[3]", "result": 4.9, "unit": "µmol/min/mg"},
      {"measurement": "pIC50", "setting": "[4]", "result": "< 4.30"}
    ]},
    {"smiles": "NC1=CC(=O)c2ccc(-c3[nH]c(CO)cc4c5ccccc5nc3-4)nc2C1=O", "values": [
      {"measurement": "Ratio IC50", "setting": "[1]", "result": 11}
    ]},
    {"smiles": "COC(=O)c1[nH]c(-c2ccc3c(n2)C(=O)C(=N)C=C3O)c2nc3ccccc3c-2c1C", "values": [
      {"measurement": "Ratio IC50", "setting": "[1]", "result": 9}
    ]},
    {"smiles": "CCCC(=O)NC1=CC(=O)c2ccc(-c3nc(C(=O)OCCC(C)C)cc4c3[nH]c3ccccc34)nc2C1=O", "values": [
      {"measurement": "pIC50", "setting": "[2]", "result": "< 4.30"},
      {"measurement": "Activity", "setting": "[3]", "result": 3.4, "unit": "µmol/min/mg"},
      {"measurement": "pIC50", "setting": "[4]", "result": "< 4.30"}
    ]},
    {"smiles": "NC1=CC(=O)c2ccc(-c3nc(C(=O)OCCO)cc4c3[nH]c3ccccc34)nc2C1=O", "values": [
      {"measurement": "Ratio IC50", "setting": "[1]", "result": 7},
      {"measurement": "pIC50", "setting": "[2]", "result": 5.48},
      {"measurement": "Activity", "setting": "[3]", "result": 60, "unit": "µmol/min/mg"},
      {"measurement": "pIC50", "setting": "[4]", "result": 6.30}
    ]},
    {"smiles": "N=C1C=C(O)c2ccc(-c3nc(C(N)=O)cc4c3[nH]c3ccccc34)nc2C1=O", "values": [
      {"measurement": "Ratio IC50", "setting": "[1]", "result": 9}
    ]},
    {"smiles": "CCCCNC(=O)c1cc2c([nH]c3ccccc32)c(-c2ccc3c(n2)C(=O)C(NC(C)=O)=CC3=O)n1", "values": [
      {"measurement": "Ratio IC50", "setting": "[1]", "result": 30},
      {"measurement": "pIC50", "setting": "[2]", "result": 4.30},
      {"measurement": "Activity", "setting": "[3]", "result": 143, "unit": "µmol/min/mg"},
      {"measurement": "pIC50", "setting": "[4]", "result": 5.77}
    ]}
  ]
}
